According to ChEMBL document CHEMBL2163208, “Diphenylpyridylethanamine (DPPE) derivatives as cholesteryl ester transfer protein (CETP) inhibitors” (J Med Chem, 2012):
pIC50: −log10 of the molar value.

Experiments:
[1] = target: T1, Cholesteryl ester transfer protein (Homo sapiens, UniProt P11597); assay: Inhibition of human recombinant CETP-mediated [3H]cholesteryl ester transfer from HDL to biotinylated LDL by scintillation proximity assay
T1 sequence (P11597 whole entry): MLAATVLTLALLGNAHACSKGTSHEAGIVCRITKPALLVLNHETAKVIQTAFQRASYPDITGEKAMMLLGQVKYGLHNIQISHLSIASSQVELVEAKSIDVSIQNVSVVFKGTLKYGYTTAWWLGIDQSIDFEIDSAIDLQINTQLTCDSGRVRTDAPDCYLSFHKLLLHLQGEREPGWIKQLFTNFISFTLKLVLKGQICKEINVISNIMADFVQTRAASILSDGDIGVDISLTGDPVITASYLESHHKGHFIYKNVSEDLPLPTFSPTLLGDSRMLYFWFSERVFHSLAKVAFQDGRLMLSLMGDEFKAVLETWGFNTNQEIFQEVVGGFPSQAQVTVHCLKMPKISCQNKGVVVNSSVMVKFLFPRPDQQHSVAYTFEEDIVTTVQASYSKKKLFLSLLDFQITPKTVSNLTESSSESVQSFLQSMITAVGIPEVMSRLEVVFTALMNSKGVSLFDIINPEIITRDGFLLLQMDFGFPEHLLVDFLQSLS

[2] = target: T1, Cholesteryl ester transfer protein; assay: Inhibition of CETP-mediated [3H]cholesteryl ester transfer activity in human plasma after 2.5 hrs by scintillation counter
[3] = Metabolic stability in mouse liver microsomes assessed as compound remaining at 3 uM after 10 mins; assay type: ADME, Microsome; conditions: read-out: Stability
Summary of the method: (§1)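 Mouse liver microsomes (1 mg/mL protein) incubated with compound at 3 μM for 10 min; remaining compound quantified by UV absorbance, expressed as % remaining or rate per mg protein.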

[4] = Half life in telemeterized rat up to 60 mg/kg, po; assay type: ADME, organism-based; design: dose 60 mg/kg, route oral; conditions: in vivo
[5] = system: Rattus norvegicus; assay: Toxicity in telemeterized rat assessed as change in heart rate up to 60 mg/kg, po; assay type: organism-based; design: dose 60 mg/kg, route oral; conditions: in vivo
[6] = Cmax in telemeterized rat up to 60 mg/kg, po; assay type: ADME, organism-based; design: dose 60 mg/kg, route oral; conditions: in vivo
[7] = system: Rattus norvegicus; assay: Toxicity in telemeterized rat assessed as change in mean arterial blood pressure up to 60 mg/kg, po; assay type: organism-based; design: dose 60 mg/kg, route oral; conditions: in vivo
[8] = system: Syrian golden hamster; assay: Inhibition of CETP in moderately fat-fed golden Syrian hamster assessed as increase in HDL-cholesterol level at 30 mg/kg, po qd administered for 3 days measured at 2 hrs post last dose relative to predose condition; assay type: functional, Mesocricetus auratus; design: scale not given: the % may be the effect or the level left
Summary of the method: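 Male Golden Syrian hamsters, 12 weeks old, fed moderate-fat diet (2.5% coconut oil, 0.25% cholesterol) for 2 weeks. Predose retro-orbital bleed; 30 mg/kg po q.d. for 3 days in ethanol/Cremophor/water 1:1:8. Blood 2 h postdose on day 3; HDL-C measured by automated lipid analyzer versus predose; percent increase as mean ± SEM, N = 6.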

[9] = Plasma concentration in moderately fat-fed golden Syrian hamster at 30 mg/kg, po qd administered for 3 days measured at 2 hrs post last dose; assay type: ADME, organism-based, Mesocricetus auratus; design: dose 30 mg/kg, route oral
Summary of the method: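 Moderately fat-fed male Golden Syrian hamsters dosed 30 mg/kg po once daily; plasma exposure sampled 2 h after dosing on day 3.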

[10] = Drug metabolism in mouse liver microsomes assessed as per mg of protein at 3 uM after 10 mins; assay type: ADME, Microsome; summary of the method: as §1
[11] = AUC (0 to 8 hrs) in transgenic mouse expressing human CETP and apoB-100 at 30 mg/kg, po; assay type: ADME, organism-based; design: time < 8 hr, dose 30 mg/kg, route oral; conditions: plasma
[12] = species: Mus musculus; assay: Inhibition of [3H]cholesteryl ester transfer from HDL to LDL in human CETP expressed transgenic mouse plasma coexpressing apoB-100
[13] = system: Mus musculus; assay: [3H]cholesteryl ester transfer activity from HDL to LDL in human CETP expressed transgenic mouse plasma coexpressing apoB-100 at 30 mg/kg, po measured at 2 hrs relative to predose condition
[14] = system: Mus musculus; assay: Residual CETP-mediated [3H]cholesteryl ester transfer from HDL to LDL in human CETP expressed transgenic mouse coexpressing apoB-100 at 30 mg/kg, po measured at 8 hrs relative to predose condition
[15] = system: Mus musculus; assay: Residual CETP-mediated [3H]cholesteryl ester transfer from HDL to LDL in human CETP expressed transgenic mouse coexpressing apoB-100 at 30 mg/kg, po measured at 4 hrs relative to predose condition

Row | Compound | pIC50 [1] | pIC50 [2] | also measured
1 | CC(C)(C)NC(=O)NC(Cc1ccccc1)(c1cccc(C(F)(F)F)c1)c1ccccn1 (stereo not given) | 5.42 | 4.08 | –
2 | O=C(NC(Cc1ccccc1)(c1cccc(C(F)(F)F)c1)c1ccccn1)c1cccc(C(F)(F)F)c1 (stereo not given) | 4.92 | – | –
3 | CC(C)(C)CC(=O)O[C@](Cc1ccccc1)(c1cccc(C(F)(F)F)c1)c1ccccn1 | 4.36 | < 4.01 | –
4 | Cc1nc(C[C@](NC(=O)NC2CCCC2)(c2cc(F)cc(C(F)(F)F)c2)c2ccc(Cl)cn2)no1 | 5.97 | 4.47 | –
5 | O=C(NC1CCCC1)NC(Cc1ccccc1)(c1cccc(C(F)(F)F)c1)c1ccccn1 (stereo not given) | 6.15 | 4.60 | remaining at 10 min, 3 µM [3]: 2%
6 | COC(=O)C[C@](NC(=O)NC1CCCC1)(c1cc(F)cc(C(F)(F)F)c1)c1ccc(Cl)cn1 | 5.62 | – | –
7 | O=C(NC(Cc1ccccc1)(c1cccc(C(F)(F)F)c1)c1ccccn1)c1ccccc1 (stereo not given) | < 4.02 | – | –
8 | CC(C)(C)CC(=O)OC(Cc1ccccc1)(c1cccc(C(F)(F)F)c1)c1ccc(Cl)cn1 (racemic) | 5.89 | 5.03 | –
9 | CC(C)(C)CC(=O)O[C@@](Cc1ccccc1)(c1cccc(C(F)(F)F)c1)c1ccccn1 | 5.17 | 4.59 | –
10 | O=C(NC(Cc1ccccc1)(c1cccc(C(F)(F)F)c1)c1ccccn1)c1ccc(F)cc1 (stereo not given) | 5.05 | – | –
11 | O=C(NC1CCCC1)N[C@@](Cc1ncn[nH]1)(c1cc(F)cc(C(F)(F)F)c1)c1ccc(Cl)cn1 | < 4.02 | – | –
12 | CC(C)(C)CC(=O)OC(Cc1ccccc1)(c1cccc(OC(F)(F)C(F)F)c1)c1ccccn1 (racemic) | 5.96 | 4.55 | –
13 | CC(C)(C)CC(=O)NC(Cc1ccccc1)(c1cccc(C(F)(F)F)c1)c1ccccn1 (stereo not given) | 4.57 | – | –
14 | Cc1csc(C[C@](NC(=O)NC2CCCC2)(c2cc(F)cc(C(F)(F)F)c2)c2ccc(Cl)cn2)n1 | 5.96 | 4.62 | –
15 | CC(C)(C)CC(=O)OC(Cc1ccccc1)(c1cccc(C(F)(F)F)c1)c1ccccn1 (racemic) | 5.16 | 4.25 | –
16 | O=C(NC(Cc1ccccc1)(c1cccc(C(F)(F)F)c1)c1ccccn1)c1ccc(F)c(C(F)(F)F)c1 (stereo not given) | 5.54 | 4.82 | remaining at 10 min, 3 µM [3]: 68%
17 | CCOC(=O)N1c2ccc(C(F)(F)F)cc2[C@@H](N(Cc2cc(C(F)(F)F)cc(C(F)(F)F)c2)C(=O)OC)C[C@H]1CC [TORCETRAPIB] | – | – | AUC(0-t) at 8 h [11]: 65 µM·h; pIC50 [12]: 6.80; activity in vivo at 30 mg/kg [13]: 31%; CETP activity in vivo at 30 mg/kg [14]: 25%; CETP activity in vivo at 30 mg/kg [15]: 31%
18 | O=C(NC1CCCC1)N[C@@](Cc1ccccn1)(c1cc(F)cc(C(F)(F)F)c1)c1ccc(Cl)cn1 | 4.57 | – | –
19 | O=C(NC1CCCC1)N[C@@](Cc1ccccc1)(c1cc(F)cc(OC(F)(F)C(F)F)c1)c1ccc(Cl)cn1 | – | – | remaining at 10 min, 3 µM [3]: 10%; Drug metabolism [10]: 0.27 nmol/min/mg; AUC(0-t) at 8 h [11]: 9.7 µM·h; pIC50 [12]: 6.03; activity in vivo at 30 mg/kg [13]: 48%; CETP activity in vivo at 30 mg/kg [14]: 65%; CETP activity in vivo at 30 mg/kg [15]: 58%

Second part, led by results:

Row | pIC50 [1] | pIC50 [2] | Compound | also measured
20 | 7.07 | 5.15 | C=CC[C@](NC(=O)NC1CCCC1)(c1cc(F)cc(C(F)(F)F)c1)c1ccc(Cl)cn1 | –
21 | 7.60 | 6.08 | O=C(NC1CCCC1)NC(Cc1ccccc1)(c1cccc(OC(F)(F)C(F)F)c1)c1ccc(Cl)cn1 (racemic) | –
22 | 7.51 | 5.57 | O=C(NC1CCCC1)NC(Cc1ccccc1)(c1cccc(OC(F)(F)F)c1)c1ccc(Cl)cn1 (racemic) | –
23 | 7.64 | 5.47 | Cc1ccc(C[C@](NC(=O)NC2CCCC2)(c2cc(F)cc(C(F)(F)F)c2)c2ccc(Cl)cn2)cc1 | –
24 | 7.44 | 5.44 | O=C(N[C@@](Cc1ccccc1)(c1cc(F)cc(OC(F)(F)C(F)F)c1)c1ccc(Cl)cn1)c1ccc(F)c(C(F)(F)F)c1 | half-life [4]: 14 h; Activity [5]: Non-toxic; Cmax [6]: 25 µM; Activity [7]: Non-toxic; Activity [8]: 40%; concentration at 2 h [9]: 21 µM; remaining at 10 min, 3 µM [3]: 100%; Drug metabolism [10]: 0.0025 nmol/min/mg; AUC(0-t) at 8 h [11]: 93 µM·h; pIC50 [12]: 5.05; activity in vivo at 30 mg/kg [13]: 55%; CETP activity in vivo at 30 mg/kg [14]: 40%; CETP activity in vivo at 30 mg/kg [15]: 48%
25 | 6.62 | 5.16 | O=C(NC1CCCC1)NC(Cc1ccccc1)(c1cccc(C(F)(F)F)c1)c1ccc(F)cn1 (racemic) | –
26 | 7.59 | 5.12 | O=C(NC1CCCC1)N[C@@](Cc1ccccc1)(c1cc(F)cc(C(F)(F)F)c1)c1ccc(F)cn1 | –
27 | 7.51 | 4.92 | O=C(NC1CCCC1)NC(Cc1ccccc1)(c1ccc(Cl)nc1)c1cc(F)cc(C(F)(F)F)c1 (racemic) | –
28 | 7.80 | 5.19 | O=C(NC1CCCC1)N[C@@](Cc1ccccc1F)(c1cc(F)cc(C(F)(F)F)c1)c1ccc(Cl)cn1 | –
29 | 7.44 | 4.92 | N#Cc1ccc([C@@](Cc2ccccc2)(NC(=O)NC2CCCC2)c2cc(F)cc(C(F)(F)F)c2)nc1 | –
30 | 7.06 | 5.00 | O=C(NC1CCCC1)N[C@@](Cc1ccc(F)cc1)(c1cc(F)cc(C(F)(F)F)c1)c1ccc(Cl)cn1 | –
31 | 7.82 | 5.47 | COc1ccc([C@@](Cc2ccccc2)(NC(=O)NC2CCCC2)c2cc(F)cc(C(F)(F)F)c2)cn1 | –
32 | 6.51 | 4.80 | O=C(NC1CCCC1)NC(Cc1ccccc1)(c1cccc(C(F)(F)F)c1)c1ccc(Cl)cn1 (racemic) | –
